These results are taken from paper PMC4512242 (Nature chemical biology, 2015).

Ends that are not written are not given here.

Sequences and labels used below:
B6: LynD heterocyclase (cyclodehydratase), full length (enzyme, Lyngbya sp. PCC 8106)
chain: MQSTPLLQIQPHFHVEVIEPKQVYLLGEQANHALTGQLYCQILPLLNGQYTLEQIVEKLDGEVPPEYIDYVLERLAEKGYLTEAAPELSSEVAAFWSELGIAPPVAAEALRQPVTLTPVGNISEVTVAALTTALRDIGISVQTPTEAGSPTALNVVLTDDYLQPELAKINKQALESQQTWLLVKPVGSVLWLGPVFVPGKTGCWDCLAHRLRGNREVEASVLRQKQAQQQRNGQSGSVIGCLPTARATLPSTLQTGLQFAATEIAKWIVKYHVNATAPGTVFFPTLDGKIITLNHSILDLKSHILIKRSQCPTCGDPKILQHRGFEPLKLESRPKQFTSDGGHRGTTPEQTVQKYQHLISPVTGVVTELVRITDPANPLVHTYRAGHSFGSATSLRGLRNTLKHKSSGKGKTDSQSKASGLCEAVERYSGIFQGDEPRKRATLAELGDLAIHPEQCLCFSDGQYANRETLNEQATVAHDWIPQRFDASQAIEWTPVWSLTEQTHKYLPTALCYYHYPLPPEHRFARGDSNGNAAGNTLEEAILQGFMELVERDGVALWWYNRLRRPAVDLGSFNEPYFVQLQQFYRENDRDLWVLDLTADLGIPAFAGVSNRKTGSSERLILGFGAHLDPTIAILRAVTEVNQIGLELDKVPDENLKSDATDWLITEKLADHPYLLPDTTQPLKTAQDYPKRWSDDIYTDVMTCVNIAQQAGLETLVIDQTRPDIGLNVVKVTVPGMRHFWSRFGEGRLYDVPVKLGWLDEPLTEAQMNPTPMPF

Data set [1] has as its system LynD. Kind of data set: Heterocyclization reaction with LynD, MS. Format: biochemical, Lyngbya sp. PCC 8106. The conditions noted are these: LynD wild type; 100 μM PatE′ or variant, 5 μM enzyme, 150 mM NaCl, 10 mM HEPES pH 7.4, 1 mM TCEP, 5 mM ATP, 5 mM MgCl2, 16 h, 37 °C; ESI or MALDI MS. The essentials: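 Codon-optimized full-length LynD, with a TEV-cleaved His6-tag, is purified from E. coli BL21 (DE3) by Ni, monoQ and size-exclusion steps. PatE′ (C-terminal His6) comes from inclusion bodies, purified in 8 M urea, then DTT-treated and gel-filtered. 100 μM substrate is reacted with 5 μM enzyme and 5 mM ATP/MgCl2 in HEPES pH 7.4 for 16 h at 37 °C. Heterocycle number is read by ESI or MALDI MS.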

The subject of data set [2] is LynD Fusion. Kind of data set: Heterocyclization reaction with LynD fusion, MS. Type of data set: biochemical, Lyngbya sp. PCC 8106. The conditions noted are these: LynD Fusion; 100 μM PatE′, 5 μM enzyme, pH 7.4, 5 mM ATP, 5 mM MgCl2, 16 h, 37 °C; ESI or MALDI MS. The essentials: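 Enzyme is LynD carrying PatE leader residues 21-38 plus an 11-residue linker at its N-terminus, expressed in E. coli BL21 (DE3) with the His6-tag removed by TEV. Product is read by ESI/MALDI MS or LC-MS […].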

For data set [3], the target named is B6. Kind of data set: ITC.
The target in data set [4] is T1, LynD R399E (Lyngbya sp. PCC 8106, R399E).
T1 chain: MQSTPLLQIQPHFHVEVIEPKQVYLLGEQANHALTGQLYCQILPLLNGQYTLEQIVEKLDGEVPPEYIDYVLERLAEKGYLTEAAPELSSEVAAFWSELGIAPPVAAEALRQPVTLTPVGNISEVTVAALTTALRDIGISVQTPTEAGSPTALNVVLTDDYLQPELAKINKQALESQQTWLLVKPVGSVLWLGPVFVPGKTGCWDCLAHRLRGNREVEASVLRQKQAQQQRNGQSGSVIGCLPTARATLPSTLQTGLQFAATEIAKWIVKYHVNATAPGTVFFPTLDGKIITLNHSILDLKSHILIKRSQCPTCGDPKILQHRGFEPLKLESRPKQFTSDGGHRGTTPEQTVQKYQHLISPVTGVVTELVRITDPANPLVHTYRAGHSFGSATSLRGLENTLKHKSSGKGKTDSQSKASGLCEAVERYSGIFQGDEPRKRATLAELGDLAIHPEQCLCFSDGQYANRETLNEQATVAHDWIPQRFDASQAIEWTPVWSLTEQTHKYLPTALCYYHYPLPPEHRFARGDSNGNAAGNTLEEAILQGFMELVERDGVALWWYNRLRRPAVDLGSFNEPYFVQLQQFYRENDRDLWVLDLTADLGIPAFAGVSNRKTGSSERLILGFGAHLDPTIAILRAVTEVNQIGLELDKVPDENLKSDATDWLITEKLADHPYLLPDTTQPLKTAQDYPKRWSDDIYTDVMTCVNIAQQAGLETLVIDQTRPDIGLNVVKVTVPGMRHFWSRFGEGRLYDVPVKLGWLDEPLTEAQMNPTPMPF
Description: ITC. On the technique in general: ITC needs no label: the signal is the heat of the interaction.

For data set [5], the target named is T2, LynD Y67D (Lyngbya sp. PCC 8106, Y67D).
T2 chain: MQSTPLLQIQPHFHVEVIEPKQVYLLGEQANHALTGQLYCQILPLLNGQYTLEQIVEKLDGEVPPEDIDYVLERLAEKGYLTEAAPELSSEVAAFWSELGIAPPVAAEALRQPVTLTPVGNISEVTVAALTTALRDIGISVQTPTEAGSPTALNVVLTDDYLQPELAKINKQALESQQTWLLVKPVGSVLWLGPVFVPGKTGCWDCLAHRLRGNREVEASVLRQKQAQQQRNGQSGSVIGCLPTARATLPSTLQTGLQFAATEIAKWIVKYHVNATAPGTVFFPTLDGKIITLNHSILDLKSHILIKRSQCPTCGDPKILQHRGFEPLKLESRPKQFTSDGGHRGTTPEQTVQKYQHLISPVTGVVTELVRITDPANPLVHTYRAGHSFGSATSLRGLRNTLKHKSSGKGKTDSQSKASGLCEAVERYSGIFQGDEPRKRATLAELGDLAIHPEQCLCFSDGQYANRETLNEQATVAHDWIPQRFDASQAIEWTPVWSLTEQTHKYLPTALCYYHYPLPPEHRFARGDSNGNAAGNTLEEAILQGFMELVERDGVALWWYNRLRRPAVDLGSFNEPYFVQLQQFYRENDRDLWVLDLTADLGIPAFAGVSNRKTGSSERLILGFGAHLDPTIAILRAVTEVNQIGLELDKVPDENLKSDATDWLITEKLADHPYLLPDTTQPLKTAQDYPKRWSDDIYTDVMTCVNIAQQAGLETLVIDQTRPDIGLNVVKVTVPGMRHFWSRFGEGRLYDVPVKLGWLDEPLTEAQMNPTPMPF
Description: ITC.

The target in data set [6] is B6. Description: crystal structure.
Data set [7] deals with the molecule itself. Description: SEC. Background: Size exclusion chromatography separates by hydrodynamic size, large species first.

On to “PatE′ E32R (MDKKNILPQQGQPVIRLTAGQLSSQLAELSERALGDAGLEASKITACITFCAYDGELE; not fully specified (C-terminus); cysteine pairing not given here)”, for which the No. of heterocycles in data set [1] turned out to be 2.
In the case of “PatE′ L26R (MDKKNILPQQGQPVIRLTAGQLSSQRAELSEEALGDAGLEASKITACITFCAYDGELE; not fully specified (C-terminus); cysteine pairing not given here)”, the No. of heterocycles in data set [1] is listed as 2.
As for “MDKKNILPQQGQPVIRLTAGQLSSQLAELSEEALGDAGLEASKITACITFCAYDGELEHHH HHH [PatE′]”, the No. of heterocycles in data set [1] and in data set [2] was 2 throughout.

B1: PatE′ (modified PatE precursor peptide with full leader and a single core peptide ITACITFC) (peptide)
chain: MDKKNILPQQGQPVIRLTAGQLSSQLAELSEEALGDAGLEASKITACITFCAYDGELE
With B1, the equilibrium dissociation constant (Kd) – broadly, the constant that tells how readily two partners part at equilibrium – is 1.49 µM in data set [3], 10.7 µM in data set [4] and 12.9 µM in data set [5].

B2: PatE′ L26R (peptide)
chain: MDKKNILPQQGQPVIRLTAGQLSSQRAELSEEALGDAGLEASKITACITFCAYDGELE
With B2, in data set [5], the Kd came out at 15.2 µM.

B3: PatE′ E32R (peptide)
chain: MDKKNILPQQGQPVIRLTAGQLSSQLAELSERALGDAGLEASKITACITFCAYDGELE
On to B3, for which the Kd in data set [3] amounted to 18.4 µM; in data set [4] it was 8.55 µM.

B4: PatE′ C51A (peptide)
chain: MDKKNILPQQGQPVIRLTAGQLSSQLAELSEEALGDAGLEASKITACITFAAYDGELE
In the case of B4, the binding result in data set [6] is “binds”.

B5: LynD fusion protein (PatE leader residues 21-38 and an eleven residue linker on the N-terminus of LynD) (enzyme)
chain: QLSSQLAELSEEALGDAGAGAGAGAGAGAMQSTPLLQIQPHFHVEVIEPKQVYLLGEQANHALTGQLYCQILPLLNGQYTLEQIVEKLDGEVPPEYIDYVLERLAEKGYLTEAAPELSSEVAAFWSELGIAPPVAAEALRQPVTLTPVGNISEVTVAALTTALRDIGISVQTPTEAGSPTALNVVLTDDYLQPELAKINKQALESQQTWLLVKPVGSVLWLGPVFVPGKTGCWDCLAHRLRGNREVEASVLRQKQAQQQRNGQSGSVIGCLPTARATLPSTLQTGLQFAATEIAKWIVKYHVNATAPGTVFFPTLDGKIITLNHSILDLKSHILIKRSQCPTCGDPKILQHRGFEPLKLESRPKQFTSDGGHRGTTPEQTVQKYQHLISPVTGVVTELVRITDPANPLVHTYRAGHSFGSATSLRGLRNTLKHKSSGKGKTDSQSKASGLCEAVERYSGIFQGDEPRKRATLAELGDLAIHPEQCLCFSDGQYANRETLNEQATVAHDWIPQRFDASQAIEWTPVWSLTEQTHKYLPTALCYYHYPLPPEHRFARGDSNGNAAGNTLEEAILQGFMELVERDGVALWWYNRLRRPAVDLGSFNEPYFVQLQQFYRENDRDLWVLDLTADLGIPAFAGVSNRKTGSSERLILGFGAHLDPTIAILRAVTEVNQIGLELDKVPDENLKSDATDWLITEKLADHPYLLPDTTQPLKTAQDYPKRWSDDIYTDVMTCVNIAQQAGLETLVIDQTRPDIGLNVVKVTVPGMRHFWSRFGEGRLYDVPVKLGWLDEPLTEAQMNPTPMPF
With B5, the stoichiometry N – broadly, a count of units in the complex or per binding partner – in data set [7] was 2.
On to B6, for which the “stoichiometry N” value in data set [7] worked out at 2.
